Test results as given in ChEMBL document CHEMBL1150310, “Development of novel water-soluble photocleavable protective group and its application for design of photoresponsive paclitaxel prodrugs” (Bioorg Med Chem, 2008).
Values after ≈ are worked out from the molar mass of the structure shown.

Columns and labels:
Type in all cases: physicochemical
[1] = Solubility in water at 15 degC; details: in the assay text read “25 degC” for “15 degC”
In short: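 The filtrate of the aqueous preparation was analysed by RP-HPLC. Water solubility was quantified against a calibration curve built from standard solutions of known prodrug amounts.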

[2] = Stability in solid state at -20 degC after 4 months; details: 2922 h
[3] = Stability in phosphate-buffered saline at pH 7.4 at 4 degC after 1 month; details: buffer, pH 7.4, 730.5 h
[4] = Photostability in phosphate-buffered saline assessed as paclitaxel release at pH 7.4 after irradiation with UV laser of 355 nm, 10 Hzm 5 mJ irradiation; details: buffer
In short: (§1)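 The conversion profile was measured in 10 mM PBS (pH 7.4) under pulsed UV laser irradiation (355 nm, 10 Hz, 5 mJ). The released isotaxel then undergoes spontaneous O–N intramolecular acyl migration to give paclitaxel.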

[5] = Photostability in phosphate-buffered saline assessed as paclitaxel release at pH 7.4 after 4 mins of irradiation with UV laser of 355 nm, 10 Hzm 5 mJ irradiation; details: buffer, pH 7.4, 4 min; in short: as §1
[6] = Photostability in phosphate-buffered saline assessed as paclitaxel release at pH 7.4 after 4 mins of irradiation with UV light of 365 nm, 6W irradiation; details: buffer, pH 7.4, 4 min
In short: (§2)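 Prodrug, coumarin or parent drug, as a 2 mM DMSO stock, was diluted 3:297 into 10 mM PBS (pH 7.4). It was irradiated at room temperature with a 365 nm, 6 W UV lamp, and conversion was followed by HPLC.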

[7] = Photostability in phosphate-buffered saline assessed as 7-[Bis-[2-[[2-(dimethylamino)ethyl]amino]-2-oxoethyl]amino]-4-(hydroxymethyl) coumarin hydrochloride release at pH 7.4 after 1 hr of irradiation with UV light of 365 nm, 6W irradiation; details: buffer, pH 7.4, 1 h; in short: as §2

solubility [1] [µg/mL]	Stability [2]	Stability [3]	t1/2 [4] [min]	Activity [5] [%]	Activity [6] [%]	Activity [7] [%]	SMILES
450 (≈ 527 µM)	–	–	–	–	–	–	CC(=O)O[C@H]1C(=O)[C@@]2(C)[C@H]([C@H](OC(=O)c3ccccc3)[C@]3(O)C[C@H](OC(=O)[C@H](OC(=O)c4ccccc4)[C@@H](N)c4ccccc4)C(C)=C1C3(C)C)[C@]1(OC(C)=O)CO[C@@H]1C[C@@H]2O [ISOTAXEL]
> 100000	Stable	Stable	15.1	24	69	11	CC(=O)O[C@H]1C(=O)[C@@]2(C)[C@H]([C@H](OC(=O)c3ccccc3)[C@]3(O)C[C@H](OC(=O)[C@H](OC(=O)c4ccccc4)[C@@H](NC(=O)OCc4cc(=O)oc5cc(N(CC(=O)NCCN(C)C)CC(=O)NCCN(C)C)ccc45)c4ccccc4)C(C)=C1C3(C)C)[C@]1(OC(C)=O)CO[C@@H]1C[C@@H]2O.Cl
